The target in data set [1] is 72 kDa type IV collagenase (Homo sapiens, UniProt P08253). As to the kind of experiment: Inhibition of MMP-2 (unknown origin) using 7-methoxycoumarin-4-yl)acetyl-Pro-Leu-Gly-Leu-(3-(2,4-dinitrophenyl)-L-2,3-diamino-propionyl)Ala-Arg-NH2 as substrate preincubated for 30 mins followed by substrate addition by fluorescence assay. An outline of the steps: (§1)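 Activated MMP (2 nM) preincubated with inhibitor (10 pM to 1 mM) in 50 mM Tris-HCl pH 7.5, 0.2 M NaCl, 5 mM CaCl2, 20 μM ZnSO4, 0.05% Brij 35, 37 °C for 30 min.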
Sequence of 72 kDa type IV collagenase (P08253 whole entry): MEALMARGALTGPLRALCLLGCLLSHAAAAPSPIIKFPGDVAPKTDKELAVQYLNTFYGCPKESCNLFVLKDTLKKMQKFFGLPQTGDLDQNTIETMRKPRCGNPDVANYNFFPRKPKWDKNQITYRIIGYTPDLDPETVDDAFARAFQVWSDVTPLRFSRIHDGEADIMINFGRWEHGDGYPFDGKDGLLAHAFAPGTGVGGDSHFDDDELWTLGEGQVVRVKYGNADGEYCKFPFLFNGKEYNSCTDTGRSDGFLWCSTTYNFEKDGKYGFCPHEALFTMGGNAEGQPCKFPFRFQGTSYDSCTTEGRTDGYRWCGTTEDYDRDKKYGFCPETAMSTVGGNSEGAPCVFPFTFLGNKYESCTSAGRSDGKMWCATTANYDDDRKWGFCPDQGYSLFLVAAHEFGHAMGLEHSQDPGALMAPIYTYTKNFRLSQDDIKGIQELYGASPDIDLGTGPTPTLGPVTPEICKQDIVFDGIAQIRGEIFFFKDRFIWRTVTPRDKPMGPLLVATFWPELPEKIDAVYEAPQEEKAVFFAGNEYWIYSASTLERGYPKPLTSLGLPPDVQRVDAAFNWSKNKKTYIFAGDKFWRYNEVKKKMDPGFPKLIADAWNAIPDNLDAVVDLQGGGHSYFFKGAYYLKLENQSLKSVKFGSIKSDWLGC

In the next data set the target is Collagenase 3 (Homo sapiens, UniProt P45452). As to the kind of experiment: Inhibition of MMP-13 (unknown origin) using 7-methoxycoumarin-4-yl)acetyl-Pro-Leu-Gly-Leu-(3-(2,4-dinitrophenyl)-L-2,3-diamino-propionyl)Ala-Arg-NH2 as substrate preincubated for 30 mins followed by substrate addition by fluorescence assay. An outline of the steps:
as §1

In data set [2] the target is Matrix metalloproteinase-9 (Homo sapiens, UniProt P14780). As to the kind of experiment: Inhibition of MMP-9 (unknown origin) using 7-methoxycoumarin-4-yl)acetyl-Pro-Leu-Gly-Leu-(3-(2,4-dinitrophenyl)-L-2,3-diamino-propionyl)Ala-Arg-NH2 as substrate preincubated for 30 mins followed by substrate addition by fluorescence assay. The method in brief: as §1
Sequence of Matrix metalloproteinase-9 (P14780 whole entry): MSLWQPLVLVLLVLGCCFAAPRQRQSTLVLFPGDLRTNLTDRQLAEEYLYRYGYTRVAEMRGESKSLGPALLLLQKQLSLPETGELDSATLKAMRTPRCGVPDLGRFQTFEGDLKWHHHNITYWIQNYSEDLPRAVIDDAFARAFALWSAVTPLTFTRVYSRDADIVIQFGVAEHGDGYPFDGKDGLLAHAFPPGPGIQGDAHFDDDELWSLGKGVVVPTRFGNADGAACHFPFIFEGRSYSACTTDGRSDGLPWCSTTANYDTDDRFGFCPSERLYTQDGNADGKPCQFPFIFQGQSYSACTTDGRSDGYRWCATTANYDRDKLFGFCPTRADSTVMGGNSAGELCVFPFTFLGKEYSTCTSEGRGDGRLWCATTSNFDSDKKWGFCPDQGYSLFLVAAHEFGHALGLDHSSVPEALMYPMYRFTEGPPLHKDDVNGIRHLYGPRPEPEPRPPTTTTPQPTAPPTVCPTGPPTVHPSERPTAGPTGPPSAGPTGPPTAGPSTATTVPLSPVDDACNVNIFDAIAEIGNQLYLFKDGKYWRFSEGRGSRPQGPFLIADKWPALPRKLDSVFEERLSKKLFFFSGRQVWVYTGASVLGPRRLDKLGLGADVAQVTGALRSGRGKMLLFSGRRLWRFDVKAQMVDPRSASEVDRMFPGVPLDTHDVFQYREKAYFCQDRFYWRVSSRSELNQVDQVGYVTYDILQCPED
In the next data set the target is Neutrophil collagenase (Homo sapiens, UniProt P22894). As to the kind of experiment: Inhibition of MMP-8 (unknown origin) using 7-methoxycoumarin-4-yl)acetyl-Pro-Leu-Gly-Leu-(3-(2,4-dinitrophenyl)-L-2,3-diamino-propionyl)Ala-Arg-NH2 as substrate preincubated for 30 mins followed by substrate addition by fluorescence assay. The method in brief: as §1
Sequence of Neutrophil collagenase (P22894 whole entry): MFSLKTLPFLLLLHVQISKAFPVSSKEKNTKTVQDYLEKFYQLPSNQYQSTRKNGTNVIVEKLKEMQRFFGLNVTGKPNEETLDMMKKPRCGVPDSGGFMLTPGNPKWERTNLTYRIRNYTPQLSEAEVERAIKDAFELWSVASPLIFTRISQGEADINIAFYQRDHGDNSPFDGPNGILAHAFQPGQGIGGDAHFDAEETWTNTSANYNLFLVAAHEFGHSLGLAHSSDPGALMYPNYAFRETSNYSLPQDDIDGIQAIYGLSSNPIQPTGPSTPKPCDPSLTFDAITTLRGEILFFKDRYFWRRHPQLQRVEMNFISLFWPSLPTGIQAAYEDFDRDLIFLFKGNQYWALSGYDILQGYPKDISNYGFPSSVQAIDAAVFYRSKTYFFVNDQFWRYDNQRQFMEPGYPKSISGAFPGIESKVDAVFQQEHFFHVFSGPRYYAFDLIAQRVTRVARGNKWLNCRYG
Data set [3] deals with Mus musculus. As to the kind of experiment: Biodistribution in […] mouse myocardium at 250 kBq/g, iv after 90 to 120 mins by PET analysis. It counts as ADME, organism-based. As to conditions: in vivo; call rule not given here. An outline of the steps: (§2)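 Tracer dosed at 250 kBq/g body weight as a tail-vein bolus (100 μL, flushed with 100 μL saline) into C57/Bl6 mice, then PET scanning on a submillimeter-resolution small-animal scanner. Time-activity curves were drawn for regions of interest as %ID; images cover frames up to 90−120 min p.i.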

Data set [4] relates to Mus musculus. As to the kind of experiment: Biodistribution in wild type CD1 mouse gall bladder assessed as metabolite 4 at 11.1 MBq, iv measured at 30 mins by gamma counting-based HPLC analysis. It counts as ADME, organism-based. Particulars: in vivo, 0.5 h. The method in brief:
(§3)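 About 11.1 MBq injected by tail vein (≤200 μL) into three mice, killed 30 min p.i. Tissues weighed and homogenized in 1% SDS/PBS, extracted with acetonitrile/acetic acid, frozen on dry ice, thawed, centrifuged 13000 rpm 8 min. Supernatants gamma-counted against a dose aliquot for %ID/g, then radio-HPLC on C18 (acetonitrile/water, 0.05% TFA).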

Data set [5] deals with Mus musculus. As to the kind of experiment: Biodistribution in wild type CD1 mouse small intestine assessed as metabolite 3 at 11.1 MBq, iv measured at 30 mins by gamma counting-based HPLC analysis. It counts as ADME, organism-based. Particulars: in vivo, 0.5 h. An outline of the steps: as §3
The subject of a further data set is Lung. As to the kind of experiment: Biodistribution in […] mouse lung at 250 kBq/g, iv after 90 to 120 mins by PET analysis. As to conditions: in vivo. It counts as ADME, organism-based. The method in brief: as §2
Data set [6] can be described thus: 1-octanol-PBS buffer partition coefficient, log D of the compound at 20 kBq after 1 min by gamma counting analysis. It counts as physicochemical.
The subject of data set [7] is Mus musculus. As to the kind of experiment: Biodistribution in wild type CD1 mouse gall bladder assessed as metabolite 5 at 11.1 MBq, iv measured at 30 mins by gamma counting-based HPLC analysis. It counts as ADME, organism-based. As to conditions: in vivo, 0.5 h. An outline of the steps:
as §3

The subject of data set [8] is Mus musculus. As to the kind of experiment: Biodistribution in wild type CD1 mouse gall bladder assessed as metabolite 1 at 11.1 MBq, iv measured at 30 mins by gamma counting-based HPLC analysis. It counts as ADME, organism-based. As to conditions: in vivo, 0.5 h. An outline of the steps: as §3
Data set [9] concerns Mus musculus. As to the kind of experiment: Biodistribution in wild type CD1 mouse gall bladder assessed as metabolite 2 at 11.1 MBq, iv measured at 30 mins by gamma counting-based HPLC analysis. It counts as ADME, organism-based. As to conditions: in vivo, 0.5 h. An outline of the steps: as §3
The test system of data set [10] is Mus musculus. As to the kind of experiment: Biodistribution in wild type CD1 mouse small intestine assessed as metabolite 1 at 11.1 MBq, iv measured at 30 mins by gamma counting-based HPLC analysis. Particulars: in vivo, 0.5 h. It counts as ADME, organism-based. An outline of the steps:
as §3

For data set [11], the system named is Mus musculus. As to the kind of experiment: Biodistribution in wild type CD1 mouse small intestine assessed as metabolite 5 at 11.1 MBq, iv measured at 30 mins by gamma counting-based HPLC analysis. It counts as ADME, organism-based. Particulars: in vivo, 0.5 h. An outline of the steps:
as §3

Another data set has as its system Brain. As to the kind of experiment: Biodistribution in […] mouse brain at 250 kBq/g, iv after 90 to 120 mins by PET analysis. It counts as ADME, organism-based. Particulars: in vivo. The method in brief:
as §2

The subject of another data set is Kidney. As to the kind of experiment: Biodistribution in wild type CD1 mouse kidney assessed as metabolite 3 at 11.1 MBq, iv measured at 30 mins by gamma counting-based HPLC analysis. It counts as ADME, organism-based. Particulars: in vivo, 0.5 h. The method in brief: as §3
Another data set has as its system Serum. As to the kind of experiment: Metabolic stability in mouse serum at 5 MBq after 30 to 120 mins by radio-HPLC analysis. It counts as ADME, cell-free. An outline of the steps:
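PBS-formulated radioligand (20 μL, 5 MBq) added to 200 μL mouse serum at 37 °C. 20 μL samples taken at 10−120 min, quenched in MeOH/CH2Cl2 1:1 and centrifuged 2 min. Organic layer analysed by radio-HPLC, isocratic 35% CH3CN/water (0.1% TFA) for 13 min, then gradient.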

A further data set concerns Muscle tissue. As to the kind of experiment: Biodistribution in […] mouse muscle at 250 kBq/g, iv after 90 to 120 mins by PET analysis. As to conditions: in vivo. It counts as ADME, organism-based. The method in brief:
as §2

In general, IC50 refers to the concentration at which inhibition is half-maximal. Consider `COc1ccc(S(=O)(=O)N(CCn2cc(CN(C)S(=O)(=O)c3ccc(F)cc3)nn2)[C@@H](C(=O)NO)C(C)C)cc1`, for which the IC50 in data set [1] came out at 3 nM; at Collagenase 3 it was 1 nM; in data set [2], 3 nM; on Neutrophil collagenase it was 1 nM.

Regarding `Cc1ccc(S(=O)(=O)N(CCN=[N+]=[N-])[C@@H](C(=O)NO)C(C)C)cc1`, the IC50 in data set [1] came to 4 nM; on Collagenase 3 it was 1 nM; in [2], 4 nM; against Neutrophil collagenase, 1 nM.

Consider `Cc1ccc(S(=O)(=O)N(CCn2cc(CCCF)nn2)[C@@H](C(=O)NO)C(C)C)cc1`, for which the IC50 came out at 2 nM in [1], 0.3 nM on Collagenase 3, 3 nM in data set [2] and 0.9 nM at Neutrophil collagenase.

Consider `Cc1ccc(S(=O)(=O)N(CCn2cc(COCCOCCOCCOCCOCCF)nn2)[C@@H](C(=O)NO)C(C)C)cc1`, for which the 50% inhibitory concentration (IC50) in data set [1] amounted to 3 nM; on Collagenase 3, 0.1 nM; in data set [2], 0.4 nM; against Neutrophil collagenase, 2 nM.

As for `Cc1ccc(S(=O)(=O)N(CCn2cc(CCCCOc3cccnc3F)nn2)[C@@H](C(=O)NO)C(C)C)cc1`, the IC50 in data set [1] is 3 nM; at Collagenase 3 it was 3 nM; in [2], 6 nM; against Neutrophil collagenase it was 4 nM.

`CC(C)[C@H](C(=O)NO)N(CCN=[N+]=[N-])S(=O)(=O)c1ccc(OCCF)cc1`: the IC50 was 4 nM in [1], 1 nM against Collagenase 3, 4 nM in [2] and 1 nM against Neutrophil collagenase.

Turning to `CC(C)[C@H](C(=O)NO)N(CCn1cc(CCCF)nn1)S(=O)(=O)c1ccc(OCCF)cc1`, the half-maximal inhibitory concentration (IC50) in data set [1] came to 2 nM; on Collagenase 3 it was 0.07 nM; in data set [2], 2 nM; at Neutrophil collagenase, 0.4 nM.

As for `CC(C)[C@H](C(=O)NO)N(CCn1cc(COCCOCCOCCOCCOCCF)nn1)S(=O)(=O)c1ccc(OCCF)cc1`, the IC50 came out at 5 nM in [1], 7 nM at Collagenase 3, 10 nM in [2] and 35 nM against Neutrophil collagenase.

`CC(C)[C@H](C(=O)NO)N(CCn1cc(CCCCOc2cccnc2F)nn1)S(=O)(=O)c1ccc(OCCF)cc1`: the half-maximal inhibitory concentration (IC50) was found to be 0.4 nM in data set [1], 0.07 nM against Collagenase 3, 0.8 nM in data set [2] and 0.05 nM on Neutrophil collagenase.

As for `CC(C)[C@H](C(=O)NO)N(CCn1cc(CNS(=O)(=O)c2ccc(F)cc2)nn1)S(=O)(=O)c1ccc(OCCF)cc1`, the IC50 in data set [1] worked out at 4 nM; against Collagenase 3, 0.1 nM; in data set [2], 3 nM; against Neutrophil collagenase, 0.7 nM.

For `CC(C)[C@H](C(=O)NO)N(CCn1cc(CN(C)S(=O)(=O)c2ccc(F)cc2)nn1)S(=O)(=O)c1ccc(OCCF)cc1`, the IC50 came out at 9 nM in data set [1], 1 nM on Collagenase 3, 11 nM in [2] and 5 nM against Neutrophil collagenase.

Turning to `CC(C)[C@H](C(=O)NO)N(Cc1cn(CCF)nn1)S(=O)(=O)c1ccc(OCCF)cc1`, the IC50 in [1] worked out at 2 nM; on Collagenase 3, 0.7 nM; in data set [2] it was 7 nM; on Neutrophil collagenase it was 2 nM.

For the compound `CC(C)[C@H](C(=O)NO)N(Cc1cn(CCOCCOCCOCCF)nn1)S(=O)(=O)c1ccc(OCCF)cc1`, the IC50 in data set [1] worked out at 2 nM; against Collagenase 3 it was 0.6 nM; in data set [2], 0.2 nM; at Neutrophil collagenase, 0.2 nM.

On to `CC(C)[C@H](C(=O)NO)N(Cc1cn(CCOCCOCCOCCOc2cccnc2F)nn1)S(=O)(=O)c1ccc(OCCF)cc1`, for which the half-maximal inhibitory concentration (IC50) worked out at 0.5 nM in [1], 0.3 nM at Collagenase 3, 0.2 nM in data set [2] and 0.3 nM on Neutrophil collagenase.

What is called logD is lipophilicity at a set pH, counting ionised and neutral species. A lower logD goes with lower lipophilicity. With `COc1ccc(S(=O)(=O)N(CCn2cc(CCC[18F])nn2)[C@@H](C(=O)NO)C(C)C)cc1`, the Drug uptake result in the data set with Mus musculus [3] is listed as “Not Active”; in the data set on Mus musculus [4], 15.97 % ID/g; with Mus musculus [5], 30.27 % ID/g; in the data set on Lung, “Not Active”; in the data set with Mus musculus [7], 3.55 % ID/g; in the data set on Mus musculus [8], 6.21 % ID/g. Besides, the Drug uptake is given as 7.1 % ID/g in the data set with Mus musculus [9]; 4.32 % ID/g in the data set with Mus musculus [10]; 2.47 % ID/g in the data set on Mus musculus [11]; “Not Active” with Brain; 0.67 % ID/g with Kidney; “Not Active” in the data set on Muscle tissue. In addition, the logD at 1 min in [6] is 1.25. In addition, the Stability entry in the data set with Serum is reported as “Stable”.

Turning to `COc1ccc(S(=O)(=O)N(CCN=[N+]=[N-])[C@@H](C(=O)NO)C(C)C)cc1`, the IC50 in data set [1] was 0.9 nM; against Collagenase 3 it was 9 nM; in data set [2], 6 nM; on Neutrophil collagenase, 2 nM.

Consider `COc1ccc(S(=O)(=O)N(CCn2cc(CCCF)nn2)[C@@H](C(=O)NO)C(C)C)cc1`, for which the IC50 in [1] was 0.7 nM; against Collagenase 3, 0.05 nM; in data set [2] it was 0.07 nM; against Neutrophil collagenase, 0.4 nM.

Consider `COc1ccc(S(=O)(=O)N(CCn2cc(COCCOCCOCCOCCOCCF)nn2)[C@@H](C(=O)NO)C(C)C)cc1`, for which the IC50 came out at 4 nM in [1], 6 nM at Collagenase 3, 2 nM in data set [2] and 1 nM against Neutrophil collagenase.

As for `COc1ccc(S(=O)(=O)N(CCn2cc(CCCCOc3cccnc3F)nn2)[C@@H](C(=O)NO)C(C)C)cc1`, the IC50 in data set [1] came out at 0.9 nM; against Collagenase 3, 0.04 nM; in data set [2], 0.3 nM; against Neutrophil collagenase it was 0.5 nM.

For `COc1ccc(S(=O)(=O)N(CCn2cc(CNS(=O)(=O)c3ccc(F)cc3)nn2)[C@@H](C(=O)NO)C(C)C)cc1`, the IC50 in data set [1] amounted to 5 nM; against Collagenase 3, 0.09 nM; in data set [2] it was 0.6 nM; against Neutrophil collagenase, 0.2 nM.

These data come from ChEMBL document CHEMBL2424572 (J Med Chem, 2013).
